13 compounds from ChEMBL document CHEMBL5325427 can be followed below.

For series [1], the target named is Replicase polyprotein 1ab (Severe acute respiratory syndrome coronavirus 2, UniProt P0DTD1). The series can be described thus: Inhibition of recombinant SARS CoV-2 PL protease incubated for 2 hrs followed by substrate addition and measured after 1 hr by fluorescence based analysis.
The target in series [2] is Replicase polyprotein 1ab (Severe acute respiratory syndrome coronavirus 2) (UniProt P0DTD1). The series can be described thus: Inhibition of SARS-CoV-2 3CLpro at 10 ug/ml preincubated with enzyme for 30 mins followed by substrate addition and measured after 4 hrs by fluorescence based analysis. To be noted: dose 10.0 µg/ml, time 4.5 hrs. The method, boiled down: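 Recombinant SARS-CoV-2 3CLpro (1.5 ng/μl) was pre-incubated with compound 30 min at RT. Fluorogenic substrate was added to a final 40 μM and incubated 4 h at RT. Fluorescence was read at Ex 360/Em 460 nm. Wells were run in triplicate and blank was subtracted.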

The next series has as its system SARS-CoV-2. The experiment in a line: Antiviral activity against SARS-CoV-2 NRC-03-nhCoV infected in african green monkey Vero E6 cells assessed as inhibition of viral growth pre-infected cells with virus for 1 hr followed by compound addition for 1 hr and measured after 72 hrs by crystal violet staining based analysis. The format is functional, organism-based. To be noted: Severe acute respiratory syndrome coronavirus 2, NRC-03-nhCoV, Vero C1008.

A short description of series [3]: (§1) Cytotoxicity against African green monkey Vero E6 cells measured after 72 hrs by crystal violet staining based analysis. The format is toxicity, cell-based, Vero C1008. To be noted: chlorocebus sabaeus, Vero E6 cells. The method, boiled down: (§2)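 Vero-E6 cells were seeded at 3 × 10^5 cells/mL, grown 24 h at 37 °C with 5% CO2, then given graded compound concentrations in triplicate for 72 h. Stocks were made in 10% DMSO in DMEM. Cells were fixed in 10% formalin, stained with 0.1% crystal violet, dissolved in methanol and read at A570. CC50 was taken by nonlinear regression of log concentration versus normalised response against untreated cells.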

Series [4] is described as follows: Selectivity index, ratio of CC50 for African green monkey Vero E6 cells to IC50 for antiviral activity against SARS-CoV-2 NRC-03-nhCoV infected in african green monkey Vero E6 cells. Format: toxicity, cell-based, Vero C1008. To be noted: read-out: Ratio CC50/IC50.
Series [5] has as its target Replicase polyprotein 1ab (Severe acute respiratory syndrome coronavirus 2) (UniProt P0DTD1). The series can be described thus: Inhibition of recombinant SARS CoV-2 PL protease at 25 ug/ml incubated for 2 hrs followed by substrate addition and measured after 1 hr by fluorescence based analysis relative to control. To be noted: dose 25.0 µg/ml, time 3.0 hrs.
Series [6] can be described thus: Stability in CD-1 mouse liver microsomes assessed as compound remaining at 1 uM measured after 60 mins in absence of NADPH by LC-MS-MS analysis. To be noted: read-out: Stability. Format: ADME, Microsome. The method, boiled down:
(§3)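 Compound was incubated in liver microsomes without NADPH. Percent remaining was measured after 60 min.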
Background: Liver microsomes are a subcellular fraction often used to study metabolism.

A further series has as its system Vero C1008. The series is described as §1. To be noted: chlorocebus sabaeus, vero c1008, 72 h. The format is toxicity, cell-based. The method, boiled down: as §2
Series [7] is described as follows: Aqueous solubility of the compound in PBS buffer at pH 7.4 at 200 uM by microplate reader method. Format: physicochemical.
A short description of series [8]: Stability in CD-1 mouse liver microsomes assessed as half life at 1 uM in presence of NADPH by LC-MS-MS analysis. Format: ADME, Microsome.
Series [9] in a line: Stability in human liver microsomes assessed as half life at 1 uM in presence of NADPH by LC-MS-MS analysis. The format is ADME, Microsome.
Series [10] in a line: Stability in human microsomes assessed as compound remaining at 1 uM measured after 60 mins in absence of NADPH by LC-MS-MS analysis. The format is ADME, Microsome. To be noted: read-out: Stability. The essentials: as §3

By IC50 is commonly meant the concentration at which inhibition is half-maximal. One may read the inhibition as the percentage by which the read-out fell short of the control. A word on the CC50: it is the concentration at which the toxic effect on the cells reaches its halfway point. For orientation: solubility means the concentration that dissolves in the medium under given conditions.

In brackets after ≈: the same amount, converted by molar mass. Activity calls are given as the source filed them. The calls are words filed in the database; no cut-off is given here.

On to `COC(=O)[C@@H]1CC2(C(=O)Nc3ccccc32)C2CC[C@@]3(OC)C=CC(=O)C[C@H]3N21` (stereo not given in full), for which the IC50 in series [1] was 10.3 µM. In addition, in series [2], the inhibition result is “inactive”.
As to `Cc1ccc(N)cc1C(=O)N[C@H](C)c1cccc2ccccc12`, in series [2], the inhibition result was “inactive”.
Consider `COC(=O)CC1COc2c(cc3c4c2CCCN4CCC3)-c2c(NC(C)(C)C)n3c(-c4ccccc4)c(-c4ccccc4)sc3[n+]21` (stereo not given), for which, in [2], the inhibition entry was “inactive”.
On to `FC(F)(F)Oc1ccc(N/N=C2/C=C[C@@]3(CC2)CC[C@@H]2NCCc4cccc5[nH]c3c2c45)cc1`, for which, in series [1], the IC50 was 27.5 µM. In addition, the inhibition entry in series [2] was “inactive”.
Turning to `COc1ccc2[nH]cc(CCN3C(=O)[C@H](c4nnc(-c5cccc(C(F)(F)F)c5)o4)[C@H](CC(=O)O)COc4ccccc4[C@@H]3C(=O)NC(C)(C)C)c2c1`, the IC50 in series [1] is 1.16 µM. In series [2], the inhibition result is “inactive”.
`COc1ccc2[nH]c3c(c2c1)C[C@]1(OC)CC[C@H]2c4c[nH]c5cccc(c45)CCN2[C@@H]1C3`: the IC50 in series [1] is 32.6 µM. Besides, the inhibition result in series [2] was “inactive”.
On to `COC(=O)C[C@@H]1COc2ccccc2[C@H](C(=O)NC(C)(C)C)N(CCc2c[nH]c3ccc(OC)cc23)C(=O)[C@@H]1c1nnc(-c2cccc(C(F)(F)F)c2)o1`, for which the inhibition entry in series [2] is “inactive”.
Turning to `COC(=O)CC1COc2c(cc3c4c2CCCN4CCC3)-c2c(NC(C)(C)C)n3c(-c4ccc(F)cc4)c(C)sc3[n+]21` (stereo not given), the IC50 in series [1] is 5.57 µM. Besides, the inhibition result in series [2] was “inactive”.
With `CO[C@@]12C=CC(=O)C[C@@H]1[n+]1c(c(NC(C)(C)C)n3c(-c4ccccc4)c(-c4ccccc4)sc31)CC2.O=S(=O)([O-])C(F)(F)F`, the IC50 in the series on SARS-CoV-2 is 217 µg/mL. The inhibition result in [2] is “inactive”. This compound returned a CC50 at 72 h in [3] of 89.7 µg/mL. For the same compound, the selectivity ratio in series [4] came to 0.41.
As for `COC(=O)[C@H](Cc1ccc(OC)c(OC)c1)N1CC(c2cc(C)ccc2O)=N[C@@H](Cc2ccc(OC)c(OC)c2)C1=O`, the IC50 in series [1] was 47.8 µM. In addition, in series [2], the inhibition result was “inactive”. The inhibition in [5] was 50%.
In the case of `CC1=C(c2cccc3c2OCO3)N2C(=N[C@@H]3c4c(ccc5ccccc45)OC[C@@H]3C2(C)C)S1`, the IC50 in [1] was 72.8 µM. In addition, the inhibition entry in series [2] was “inactive”. The inhibition in [5] stood at 50%.
As for `C[C@]12C=CC(=O)C[C@H]1N1CCc3cccc4[nH]cc(c34)C1CO2` (stereo not given in full), the IC50 in series [1] is 19.7 µM. Besides, the inhibition result in series [2] was “inactive”.
As for `CC1(C)[C@H]2COc3ccc4ccccc4c3[C@H]2N=C2SC=C(c3ccc(S(=O)(=O)N4CCOCC4)cc3)N21`, the remaining at 1 h, 1 µM in [6] was 92%; in series [10], 119%. Besides, the IC50 in the series with SARS-CoV-2 was 67.6 µg/mL (≈ 123 µM); in series [1], 0.121 µM. Also, in series [2], the inhibition result was “inactive”. The CC50 in the series on Vero C1008 came out at 43.12 µg/mL (≈ 78.7 µM). In series [7], this compound had a solubility at 200 µM of 56.1 µM (≈ 30.7 µg/mL). Also, the t1/2 is given as 11.2 min in [8] and 5.7 min in series [9]. For the same compound, the selectivity ratio in [4] came to 0.64.
